The subject of series [1] is Plasma. Nature of the series: Drug level in methionine and choline deficient fed Sprague-Dawley rat plasma at 10 mg/kg, iv after 120 mins by LC-MS/MS method. Type of series: ADME, organism-based. Also on record: dose 10 mg/kg, route intravenous. Conditions: in vivo, 2 h. The essentials:
(§1)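 MCD-diet (8 weeks) male SD rats under urethane, femoral artery/vein and bile duct cannulated; EZE 10 mg/kg i.v. bolus via femoral vein in ethanol/propylene glycol/PEG 400/water vehicle (n=3-5). Arterial plasma sampled from 2 to 120 min; 25 µL plasma analysed by LC-MS/MS with and without β-glucuronidase pre-hydrolysis; glucuronide calculated by difference. Mean ± SEM.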

The nature of series [2]: Drug level in methionine and choline deficient fed Sprague-Dawley rat urine at 10 mg/kg, iv after 120 mins by LC-MS/MS method. Type of series: ADME, organism-based. Further details: dose 10 mg/kg, route intravenous. Conditions: in vivo, 2 h. Summed up:
(§2)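 After 8 weeks MCD diet, male SD rats under urethane received EZE 10 mg/kg i.v. through femoral vein cannula (ethanol/propylene glycol/PEG 400/water vehicle; n=3-5). Terminal urine taken by bladder puncture at 120 min; EZE and β-glucuronidase-hydrolysed total EZE measured by LC-MS/MS; glucuronide by difference.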

Series [3] deals with Plasma. Nature of the series: Drug metabolism in methionine and choline deficient fed Sprague-Dawley rat plasma assessed as ezetimibe glucuronide formation at 10 mg/kg, iv after 120 mins by LC-MS/MS method. The class given is ADME, organism-based. Also on record: dose 10 mg/kg, route intravenous. Conditions: in vivo, 2 h. Summed up: as §1
Series [4] is described as follows: Drug metabolism in methionine and choline deficient fed Sprague-Dawley rat bile assessed as ezetimibe glucuronide formation at 10 mg/kg, iv after 30 to 90 mins by LC-MS/MS method. Type of series: ADME, organism-based. Also on record: dose 10 mg/kg, route intravenous. Particulars: in vivo. Summed up: (§3)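 Male SD rats (200-250 g) on MCD diet 8 weeks, urethane-anesthetized (1.2 g/kg i.p.), femoral vein/artery and bile duct cannulated, core temperature maintained. EZE 10 mg/kg i.v. via femoral vein in 10% ethanol/40% propylene glycol/30% PEG 400/20% water (n=3-5). Bile collected at 15-min intervals over 120 min; total EZE after β-glucuronidase (50°C, 60 min) and EZE by LC-MS/MS; glucuronide = total minus parent.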

For series [5], the system named is Rattus norvegicus. The series can be described thus: Effect on total bile acid levels in Sprague-Dawley rat nonalcoholic steatohepatitis model at 10 mg/kg, iv after 120 mins by spectrophotometry. Type of series: functional, organism-based. Further details: dose 10 mg/kg.
Series [6] can be described thus: Drug level in methionine and choline deficient fed Sprague-Dawley rat urine at 10 mg/kg, po after 120 mins by LC-MS/MS method. Further details: dose 10 mg/kg, route oral. Conditions: in vivo, 2 h. The class given is ADME, organism-based. The essentials: (§4)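 MCD-fed (8 weeks) male SD rats, urethane-anesthetized and cannulated, dosed EZE 10 mg/kg by gavage in 0.25% carboxymethylcellulose (n=3-5). Urine collected by bladder puncture 120 min post-dose; parent and total EZE (after β-glucuronidase, 50°C, 60 min) by LC-MS/MS, glucuronide calculated as their difference.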

For series [7], the system named is Plasma. The series can be described thus: Drug level in methionine and choline deficient fed Sprague-Dawley rat plasma at 10 mg/kg, po after 40 mins by LC-MS/MS method. Also on record: dose 10 mg/kg, route oral. Type of series: ADME, organism-based. Conditions: in vivo. Summed up:
(§5)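 Cannulated, urethane-anesthetized male SD rats after 8 weeks MCD diet given EZE 10 mg/kg orally in 0.25% carboxymethylcellulose (n=3-5). Plasma collected from 2 to 120 min post-dose; total EZE (after β-glucuronidase, 50°C 60 min) and parent EZE quantified by LC-MS/MS; glucuronide = total minus parent. Mean ± SEM.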

Series [8] can be described thus: Drug metabolism in methionine and choline deficient fed Sprague-Dawley rat bile assessed as ezetimibe glucuronide formation at 10 mg/kg, po after 120 mins by LC-MS/MS method. Also on record: dose 10 mg/kg, route oral. The class given is ADME, organism-based. Particulars: in vivo, 2 h. Summed up:
(§6)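 Male SD rats (200-250 g) fed MCD diet 8 weeks, urethane-anesthetized with femoral and bile duct cannulae. EZE 10 mg/kg by oral gavage in 0.25% carboxymethylcellulose (n=3-5). Bile taken at 15-min intervals to 120 min; samples ±β-glucuronidase hydrolysis (50°C, 60 min), hydroxychalcone internal standard, LC-MS/MS on C18 gradient; glucuronide derived as total minus unconjugated EZE.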

Series [9] in a line: Drug metabolism in methionine and choline deficient fed Sprague-Dawley rat urine assessed as ezetimibe glucuronide formation at 10 mg/kg, iv after 120 mins by LC-MS/MS method. Type of series: ADME, organism-based. Further details: dose 10 mg/kg, route intravenous. Particulars: in vivo, 2 h. The essentials: as §2
Series [10] has as its system Plasma. The series can be described thus: Drug metabolism in methionine and choline deficient fed Sprague-Dawley rat plasma assessed as ezetimibe glucuronide formation at 10 mg/kg, po after 40 mins by LC-MS/MS method. The class given is ADME, organism-based. Conditions: in vivo. Also on record: dose 10 mg/kg, route oral. The essentials: as §5
Series [11] concerns Plasma. Nature of the series: Drug metabolism in methionine and choline deficient fed Sprague-Dawley rat plasma assessed as ezetimibe glucuronide formation at 10 mg/kg, po after 120 mins by LC-MS/MS method. Particulars: in vivo, 2 h. Type of series: ADME, organism-based. Further details: dose 10 mg/kg, route oral. The essentials:
as §5

Series [12] deals with Plasma. Nature of the series: Drug level in methionine and choline deficient fed Sprague-Dawley rat plasma at 10 mg/kg, po after 120 mins by LC-MS/MS method. Type of series: ADME, organism-based. Conditions: in vivo, 2 h. Also on record: dose 10 mg/kg, route oral. The essentials:
as §5

The nature of series [13]: Drug level in methionine and choline deficient fed Sprague-Dawley rat bile at 10 mg/kg, iv after 30 to 90 mins by LC-MS/MS method. Particulars: in vivo. Also on record: dose 10 mg/kg, route intravenous. Type of series: ADME, organism-based. The essentials: as §3
Series [14] concerns Plasma. The series can be described thus: Drug level in methionine and choline deficient fed Sprague-Dawley rat plasma at 10 mg/kg, iv after 40 mins by LC-MS/MS method. Also on record: dose 10 mg/kg, route intravenous. Type of series: ADME, organism-based. Particulars: in vivo. The essentials: as §1
The nature of series [15]: Drug level in methionine and choline deficient fed Sprague-Dawley rat bile at 10 mg/kg, po after 120 mins by LC-MS/MS method. The class given is ADME, organism-based. Further details: dose 10 mg/kg, route oral. Particulars: in vivo, 2 h. The essentials: as §6
A short description of series [16]: Drug metabolism in methionine and choline deficient fed Sprague-Dawley rat urine assessed as ezetimibe glucuronide formation at 10 mg/kg, po after 120 mins by LC-MS/MS method. Type of series: ADME, organism-based. Also on record: dose 10 mg/kg, route oral. Conditions: in vivo, 2 h. Summed up:
as §4

Series [17] has as its system Plasma. Nature of the series: Drug metabolism in methionine and choline deficient fed Sprague-Dawley rat plasma assessed as ezetimibe glucuronide formation at 10 mg/kg, iv after 40 mins by LC-MS/MS method. The class given is ADME, organism-based. Further details: dose 10 mg/kg, route intravenous. Particulars: in vivo. Summed up: as §1
Series [18] deals with Rattus norvegicus. Nature of the series: Effect on total bile acid levels in Sprague-Dawley rat nonalcoholic steatohepatitis model at 10 mg/kg, po after 120 mins by spectrophotometry. Type of series: functional, organism-based. Also on record: dose 10 mg/kg.
Series [19] can be described thus: Drug level in methionine and choline deficient fed Sprague-Dawley rat bile treated with ezetimibe at 10 mg/kg, iv after 30 to 90 mins by LC-MS/MS method. Also on record: dose 10 mg/kg, route intravenous. The class given is ADME, organism-based. Particulars: in vivo. Summed up:
as §3

A short description of series [20]: Drug level in methionine and choline deficient fed Sprague-Dawley rat urine treated with ezetimibe at 10 mg/kg, iv after 120 mins by LC-MS/MS method. Conditions: in vivo, 2 h. Also on record: dose 10 mg/kg, route intravenous. The class given is ADME, organism-based. The essentials:
as §2

This note sets out measurements from ChEMBL document CHEMBL3526134, “Molecular mechanism of altered ezetimibe disposition in nonalcoholic steatohepatitis” (Drug Metab Dispos, 2012).

The source made the active and inactive calls. The calls are words filed in the database; no cut-off is given here.

`O=C1[C@H](CC[C@H](O)c2ccc(F)cc2)[C@@H](c2ccc(O)cc2)N1c1ccc(F)cc1` [EZETIMIBE]: the Drug uptake entry in series [1] is recorded as “Active”; in series [2], “Active”; in series [6], “Active”; in series [7], “Active”; in [12], “Active”; in [13] it was “Not Active”. The Drug uptake result in [14] and in [15] was “Active” each time. The Drug metabolism result in series [3] is reported as “metabolite_detected”; in series [4] it was “metabolite_not_detected”; in [8], “metabolite_detected”; in series [9], “metabolite_detected”; in [10] it was “metabolite_detected”; in series [11] it was “metabolite_detected”. For the same compound, the Drug metabolism result in series [16] and in series [17] was “metabolite_detected” in each case. The outcome in series [5] and in [18] was inactive.
Take `O=C(O)[C@H]1O[C@@H](Oc2ccc([C@@H]3[C@@H](CC[C@H](O)c4ccc(F)cc4)C(=O)N3c3ccc(F)cc3)cc2)[C@H](O)[C@@H](O)[C@@H]1O`: the Drug metabolism entry in series [19] is on record as “metabolite_not_detected”; in series [20], “metabolite_detected”.
